ERAP1 HTS inh – human ERAP1 aminopeptidase inhibitors, primary screen, biochemical, single point, plate reader; inhibition, % at 10.7 µM; Endoplasmic reticulum aminopeptidase 1 (Homo sapiens), Q9NZ08; AID 652197, 2013; 340,000 tested, 0.15% active; recombinant ERAP1, Leu-AMC fluorescence, 60 min;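 active = mean replicate inhibition of at least 30%, or all replicates individually reaching that 30% level; inactive = mean below 30% and not every replicate reaching it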;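 note: 0% = neutral control wells and 100% = L-leucinethiol positive control wells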
Target sequence (Q9NZ08 whole entry, looked up): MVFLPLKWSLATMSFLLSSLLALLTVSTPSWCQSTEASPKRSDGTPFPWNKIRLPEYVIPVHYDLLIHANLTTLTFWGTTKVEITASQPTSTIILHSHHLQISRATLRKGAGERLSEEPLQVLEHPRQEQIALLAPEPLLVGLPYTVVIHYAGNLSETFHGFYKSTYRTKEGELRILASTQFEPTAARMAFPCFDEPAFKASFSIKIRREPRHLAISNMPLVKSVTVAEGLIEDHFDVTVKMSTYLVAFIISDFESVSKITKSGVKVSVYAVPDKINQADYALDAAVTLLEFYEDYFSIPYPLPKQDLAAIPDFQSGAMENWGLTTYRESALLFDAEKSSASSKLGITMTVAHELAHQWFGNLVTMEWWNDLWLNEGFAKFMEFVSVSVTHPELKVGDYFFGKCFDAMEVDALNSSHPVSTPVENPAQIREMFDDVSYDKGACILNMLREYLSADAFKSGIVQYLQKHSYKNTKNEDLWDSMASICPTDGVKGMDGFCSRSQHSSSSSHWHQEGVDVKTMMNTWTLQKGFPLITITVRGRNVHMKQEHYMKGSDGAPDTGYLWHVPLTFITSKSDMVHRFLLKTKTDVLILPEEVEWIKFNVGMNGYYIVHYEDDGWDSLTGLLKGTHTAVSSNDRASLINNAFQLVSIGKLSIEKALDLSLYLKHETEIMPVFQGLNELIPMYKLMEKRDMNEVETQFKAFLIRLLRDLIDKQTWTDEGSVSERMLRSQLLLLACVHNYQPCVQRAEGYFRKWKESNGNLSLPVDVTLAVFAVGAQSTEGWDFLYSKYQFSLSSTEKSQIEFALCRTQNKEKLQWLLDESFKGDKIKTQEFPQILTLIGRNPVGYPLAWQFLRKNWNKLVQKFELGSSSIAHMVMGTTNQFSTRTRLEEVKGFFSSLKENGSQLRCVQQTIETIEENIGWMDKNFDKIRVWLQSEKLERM
F508del corr – F508del CFTR correction, initial screen, CFBE line, single point | AID 720511, 2013 | CFBE cells, YFP halide quenching; stimulated with forskolin plus potentiator P3; % fluorescence drop versus neutral controls | 350,000 tested, 0.36% active | activity (quench increase), % at 7.58 µM;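 active = mean added fluorescence quench of at least 8% versus neutral control, with both replicates also reaching 8%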;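 note: cells transiently co-express mutant CFTR-F508del with the halide-sensitive YFP; corrector assay measuring rescue of mutant channel to the surface after 24 h compound exposure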
S100A4 MyoIIA – inhibitors of S100A4-myosin IIA peptide binding, primary screen, biochemical, fluorescence polarization, TAMRA-MyoIIA peptide. Protein S100-A4 (Homo sapiens), P26447. inhibition, % at 10.7 µM. 360,000 tested, 0.14% active;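 active = mean inhibition of at least 70% across replicates, with every replicate also reaching that level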
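Material: S100A4 monomer protein / Buffer or medium: 50 mM HEPES pH 7.2, 10 mM CaCl2, 100 mM KCl / Times: 5 min incubation before reading / Benchmarks: neutral control DMSO, positive control TFP / Reagent: labelled myosin peptide probe, 5 nM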
SIRT5 inh – SIRT5 desuccinylase inhibitors, primary screen, biochemical, fluorescence imaging, single point, set 5; NAD-dependent protein deacylase sirtuin-5, mitochondrial (Homo sapiens), Q9NXA8; Purified SirT5, succinyl-peptide AMC, trypsin-coupled fluorescence; inhibition, % at 15 µM; 330,000 tested, 1.1% active; AID 652115, 2013; in the data active = inhibition above about 15%
Ecoli rRNA inh – reduced GFP signal of wild-type E. coli, primary screen, bacterial rRNA inhibitor project, GFP/RFP fluorescence, OD600, single point | E. coli WT GFP vs humanized-ribosome RFP mutants, 24 h; active compounds read low; DMSO median 0, no signal -100 | GFP signal change (wild-type ribosome), % (concentration not given with the values) | 350,000 tested, 1.6% active;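 active = significant combined selectivity score with lowered wild-type GFP, culture density cut under 30%, mutant RFP and density less affected; inactive = any of these conditions unmet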
Starred values were filed as active, the others as inactive; . = no result shown; ! = a repeat was not active. Only some compounds are listed: those with a hit (about 3.1% of all), similar ones and a draw of the others.

SMILES | ERAP1 HTS inh | F508del corr | S100A4 MyoIIA | SIRT5 inh | Ecoli rRNA inh
CNC[C@H]1Oc2ccc(NS(=O)(=O)c3ccc(F)cc3)cc2CC(=O)N([C@@H](C)CO)C[C@H]1C | -2 | 0 | -8 | 5 | 3
Cc1noc(C)c1S(=O)(=O)Nc1ccc2c(c1)C(=O)N([C@H](C)CO)C[C@@H](C)[C@@H](CN(C)C(=O)CCCN(C)C)OCCCC[C@H](C)O2 | . | -2 | . | . | 2
CCN(CC)S(=O)(=O)c1cc(NC(=O)C(C)N2CCN(c3ccccn3)CC2)ccc1C (stereo unspecified) | 0 | 1 | -5 | -9 | -20*
CN(CC(=O)NCc1ccc(F)cc1)S(=O)(=O)c1ccc(Br)s1 | -1 | 0 | -1 | -2 | -22*
O=C(OCc1ccccc1)/C(=C/c1cccc(Br)c1)NC(=O)c1ccco1 | -1 | 2 | -14 | 0 | -29*
Cc1ccc(S(=O)(=O)Nc2ccc3c(c2)C(=O)N([C@@H](C)CO)C[C@@H](C)[C@H](CN(C)Cc2ccc(C(F)(F)F)cc2)OCCCC[C@@H](C)O3)cc1 | 1 | 4 | -17 | 18* | -1
CCOC(=O)C1=C(N)Oc2ccc3ccccc3c2C1c1ccc(O)cc1 (stereo unspecified) | 1 | -4 | -5 | -4 | -28
COc1cccc(NC(=O)N(C)C[C@@H]2OCc3ccccc3-c3c(n(C)c4ccccc34)C(=O)N([C@@H](C)CO)C[C@@H]2C)c1 | -2 | 1 | 97* | 5 | 0
O=C(Nc1ccc(Br)cc1)C1CC(c2c(F)cccc2Cl)=NO1 (stereo unspecified) | 1 | -2 | 1 | -3 | -3
O=C1N[C@H](Cc2ccccc2)COCc2cn(nn2)CC[C@H]1Cc1ccccc1 | 1 | . | -1 | 2 | 5
O=[N+]([O-])c1ccccc1NCc1c(O)ccc2ccccc12 | 0 | -1 | -4 | -1 | -22*
COc1cc(C(=O)NC2CCCc3c2cnn3-c2ccccc2F)cc(OC)c1OC (stereo unspecified) | -3 | -2 | -2 | -1 | -4
COc1cc(OC)cc(C(=O)N2CCC(N3CCN(c4ccccc4OC)CC3)CC2)c1 | -5 | -3 | 5 | 24* | 7
Cc1ccccc1S(=O)(=O)NCC[C@H]1CC[C@@H](NC(=O)C2CCC2)[C@@H](CO)O1 | -3 | -3 | 5 | -2 | 0
O=[N+]([O-])c1cc(Cl)c(O)c2ncccc12 | 6 | -9 | 11 | 8 | -54
CCOC(=O)c1cccc(S(=O)(=O)N(CCO)Cc2cc3cc(OC)ccc3[nH]c2=O)c1 | 4 | 1 | -2 | 2 | -18*
CCN(CC)CCCNc1ccc2ncn3c4ccc(O)cc4c(=O)c1c23 | 33* | 20* | 7 | 0 | 22
Cc1ccc(C(=O)Nc2cccc(-c3cn4ccccc4n3)c2)cc1 | -3 | -1 | -5 | -6 | -29*
Cc1noc(C)c1NC(=O)Nc1ccc2c(c1)C(=O)N([C@H](C)CO)C[C@@H](C)[C@H](CN(C)Cc1ccc(C(=O)O)cc1)OCCCC[C@@H](C)O2 | . | 2 | . | . | 2
C[C@H](O)C#Cc1ccc2c(c1)O[C@@H](CN(C)CC1CC1)[C@@H](C)CN([C@@H](C)CO)S2(=O)=O | . | -2 | . | . | -1
CCS(=O)(=O)N1CC(=O)N2[C@@H](CO)[C@H](c3ccc(-c4cccc(F)c4)cc3)[C@@H]2C1 | -6 | 4 | 5 | -2 | -1
COc1cccc(S(=O)(=O)N(C)C[C@H]2Oc3cc(C4=CCCC4)ccc3S(=O)(=O)N([C@H](C)CO)C[C@H]2C)c1 | 3 | -1 | -4 | 21* | 3
O=C1c2cccc([N+](=O)[O-])c2C(=O)N1c1cccnc1 | -4 | -1 | 8 | 20* | 9
COc1cccc(S(=O)(=O)N(C)C[C@H]2Oc3cc(C4=CCCC4)ccc3S(=O)(=O)N([C@H](C)CO)C[C@@H]2C)c1 | -3 | -3 | -6 | 3 | 3
COc1ccc(S(=O)(=O)Nc2cccc3ccc(O)cc23)cc1 | . | 14* | 16 | 0 | -28
SMILES | ERAP1 HTS inh | F508del corr | S100A4 MyoIIA | SIRT5 inh | Ecoli rRNA inh
Cc1n(C)c2cc(Cl)ccc2[n+]1Cc1ccccc1 | 17 | -1 | -2 | 6 | 9
COc1ccc(-c2ccc3c(c2)[C@H]2[C@H](CCN2S(=O)(=O)c2ccc(F)cc2)[C@H](CO)N3C)cc1 | -1 | 5 | -8 | . | -1
C[C@H](CO)N1C[C@H](C)[C@H](CN(C)C(=O)C2CC2)Oc2cc(C#C[C@@H](C)O)ccc2S1(=O)=O | 1 | 1 | -7 | 3 | 4
C/C=C/c1ccc([C@H]2[C@@H](CNC(=O)CC3CC3)N(C(C)=O)[C@H]2CO)cc1 | . | -2 | . | . | -1
O=C(O)CCNc1ccc(NCCC(=O)O)c2c1C(=O)c1ccccc1C2=O | 4 | 1 | 10 | 17* | -5
FC(F)(F)c1cnc(N2CCCN(C(=S)Nc3ccccc3)CC2)c(Cl)c1 | 4 | 0 | -7 | -3 | -41*
C[C@H]1CN([C@@H](C)CO)C(=O)c2cc(NC(=O)CCCCCC(=O)Nc3ccccc3N)ccc2O[C@H]1CN(C)Cc1ccc(Oc2ccccc2)cc1 | -1 | 1 | -10 | 17* | -6
O=C(C1CCCC1)N1CC(=O)N2[C@H](CO)[C@H](c3ccc(C#CC4CCCC4)cc3)[C@H]2C1 | -2 | 0 | 11 | 1 | -34
O=C(NCC(c1ccco1)N1CCCCC1)c1ccc(NS(=O)(=O)c2ccc(F)cc2)cc1 (stereo unspecified) | -5 | -1 | -20 | 1 | -20*
CCn1c(COc2cccc(OC)c2)nnc1SCC(=O)NC1CCCC1 | -4 | -1 | 1 | -15 | 0
O=C(C[C@H]1CC[C@H]2[C@@H](COC[C@H](O)CN2CCc2ccccc2)O1)NCc1ccccc1 | -2 | 1 | 10 | 1 | 4
COc1ccc(-n2c(C)cc(C(=O)NC3CCCCC3)c2C)cc1 | 1 | -4 | 2 | -1 | -23*
C[C@H]1CN([C@@H](C)CO)C(=O)c2cccc(NS(=O)(=O)c3ccc(F)cc3)c2O[C@@H]1CN(C)S(=O)(=O)c1cn(C)cn1 | 0 | 0 | 2 | 2 | 3
CO[C@@H]1CN(C)C(=O)c2ccc(NC(=O)NC(C)C)cc2OC[C@@H](C)N(C)C[C@@H]1C | -2 | -1 | 2 | 1 | 2

Compound activity (PubChem BioAssay)
